Assay results from different studies.
Lines come from different studies, so protocols differ.
SRC: Proto-oncogene tyrosine-protein kinase Src (SRC, Homo sapiens, UniProt P12931)

| Structure (SMILES) | target | assay | conditions | endpoint | value |
| --- | --- | --- | --- | --- | --- |
| C[C@@H]1CN(c2cc(-c3nn(C)c4ccc(OC5(C)CC5)cc34)ncn2)C[C@H](C)O1 | SRC | cell-free assay, competition with immobilised ligand | 1 µM | remaining binding | 100% |
| CC/C(=N\NC(=O)NCc1cccc(O)c1)c1ccc(O)c(C)c1O | SRC | enzyme activity, inhibitor | 0.1 µM | inhibition | 1.9% |
| Cc1ccc(Nc2nccc(N(C)c3ccc4c(C)n(C)nc4c3)n2)cc1S(N)(=O)=O | SRC | enzyme activity, inhibitor | 0.3 µM | inhibition | 42% |
| COc1cccc2c(NCc3ccccc3)nc(-n3c(N)nc4ccccc43)nc12 | SRC | target engagement in cells, inhibitor, chemoproteomics | 20 mM | inhibition | -15.5% |
| O=C(NCc1ncc(C(F)(F)F)cc1Cl)c1ccc2c(c1)C1(CCS(=O)(=O)CC1)[C@@H](C1CC1)N2S(=O)(=O)c1ccc(F)cc1 | SRC | cell-free assay, competition with immobilised ligand | 1 µM | remaining binding | 98% |
| COc1cc2ncnc(Nc3cccc(Cl)c3)c2cc1OC | SRC | cell-free assay | 0.5 µM | remaining signal | 71.9% |
| CNc1cccc2cc(C(=O)Nc3ccc(C(=O)O)cc3)c(=O)[nH]c12 | SRC | enzyme activity, inhibitor | 10 µM | inhibition | 5% |
| FC(F)(F)Oc1cccc(-c2cnc3ccc(-c4ccncc4)nn23)c1 | SRC | enzyme activity, inhibitor, radiometric | 5 µM | activity vs control | 45% |
| CO[C@@H](C)c1c(Nc2ccc([C@@H](N(C)C(=O)C3CCS(=O)(=O)CC3)C(F)(F)F)cc2)cnc2cc(Cl)nn12 | SRC | cell-free assay, competition with immobilised ligand | 1 µM | remaining binding | 98% |
| COc1cc2nccc(Oc3ccc(NC(=O)c4c5n(n(-c6ccc(F)cc6)c4=O)CCCC5)cc3)c2cc1OC | SRC | enzyme activity, inhibitor | 0.1 µM | inhibition | 49% |
| COc1cc2ncnc(Nc3ccc(Oc4ccccc4)cc3C)c2cc1OC | SRC | enzyme activity, inhibitor | 1 µM | inhibition | 90% |
| Cn1nc(C(F)(F)F)cc1-c1cnc(N2CCc3cc(S(=O)(=O)Nc4c(F)cc(Cl)cc4F)cc(N4CCCC4=O)c32)nc1 | SRC | cell-free assay, competition with immobilised ligand | 1 µM | remaining binding | 100% |
| CC(C)n1cnc2c(Nc3cccc(Cl)c3)nc(NCCO)nc21 | SRC | cell-free assay | 0.5 µM | remaining signal | 68.9% |
| CCC(=O)N[C@H]1CC[C@@H](C(=O)N(C)c2ccc(-c3nc4ccccc4o3)cc2)C1 | SRC | cell-free assay, competition with immobilised ligand | 1 µM | remaining binding | 93% |
| COc1cc2c(Nc3ccc(Br)cc3F)ncnc2cc1OCC1CCN(C)CC1 | SRC | cell-free assay | 0.5 µM | remaining signal | 11% |
| Cc1cc(NC(=O)c2cccc3cc(-c4cccc5[nH]nc(N)c45)ccc23)ccc1F | Proto-oncogene tyrosine-protein kinase Src (SRC, Homo sapiens, UniProt P12931, T341M) | enzyme activity, inhibitor | 0.1 µM | activity vs control | 90% |
| COc1cc2ncnc(N3CCN(C(=O)Nc4ccc(Oc5ccccc5)cc4)CC3)c2cc1OC | SRC | cell-free assay | 0.5 µM | remaining signal | 102% |
| Cc1cc(NC(=O)c2cccc(S(F)(F)(F)(F)F)c2)cc(-n2ccn3nc(-c4cccnc4)cc23)c1 | SRC | cell-free assay, competition with immobilised ligand | 1 µM | remaining binding | 100% |
| CN(C)C1CCN(CC#Cc2nn(C3CCCC3)c3nc(NCc4ccccc4)ncc23)C1 (stereo not drawn) | SRC | enzyme activity, inhibitor, FRET | 10 µM | inhibition | 41% |
| CCC(=O)Nc1ccc2ncnc(Nc3cccc(Br)c3)c2c1 | SRC | cell-free assay, inhibitor | 0.5 µM | remaining signal | 93.6% |
| CSc1nc(C)c(-c2ccnc(Nc3ccc(N4CCOCC4)cc3)c2)[nH]1 | SRC | enzyme activity, inhibitor | 10 µM | inhibition | 12.5% |
| CCCOc1ccc([C@@H]2[C@@H](C(=O)O)[C@H](c3ccc4c(c3)OCO4)CN2CC(=O)Nc2c(CC)cccc2CC)cc1 | SRC | cell-free assay, competition with immobilised ligand | 1 µM | remaining binding | 100% |
| CCCS(=O)(=O)Nc1ccc(F)c(C(=O)c2c[nH]c3ncc(-c4ccc(Cl)cc4)cc23)c1F | SRC | enzyme activity, inhibitor | 1 µM | inhibition | < 20% |
| CO[C@H]1CC[C@H](CNc2ccc(S(=O)(=O)NC(=O)c3ccc(N4CCN(CC5=C(c6ccc(Cl)cc6)CC(C)(C)CC5)CC4)cc3Oc3cnc4[nH]ccc4c3)cc2[N+](=O)[O-])CC1 | SRC | cell-free assay, competition with immobilised ligand | 1 µM | remaining binding | 78% |
| O=C1c2ccccc2-c2n[nH]c3cccc1c23 | SRC | enzyme activity, inhibitor | 0.5 µM | activity vs control | 97.6% |
| CS(=O)(=O)Nc1cccc(-c2csc(NC(=O)CSc3nc4nccnc4c(=O)n3CCc3ccccc3)n2)c1 | SRC | enzyme activity, inhibitor | 10 µM | inhibition | 10% |
| COc1cc(/C=C/C(=O)CC(=O)/C=C/c2ccc(O)c(OC)c2)ccc1O | SRC | enzyme activity, inhibitor | 1 µM | activity vs control | 81% |
